Columns and labels:
[1] = system: HeLa; assay: Cytotoxicity against human HeLa cells; assay type: functional, cell-based
Outline: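 HeLa cells seeded at 6000 cells/well and cultured 12 h in RPMI with 10% FBS. Medium then replaced with 5% FBS-RPMI containing test concentrations, 22 h incubation. MTS added and reduction read 2 h later by absorbance at 492 nm, with 690 nm as background.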

[2] = system: THP-1; assay: Cytotoxicity against human THP1 cells; assay type: functional, cell-based
[3] = Decrease in EGF induced AP1 dependent transcription in mouse […] cells at 1.1 ug/ml by luciferase assay; assay type: functional; parameters: scale not given: the % may be the effect or the level left
Outline: (§1)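 JB6-LucAP-1 reporter cells activated with EGF (10 ng/mL), TPA (20 ng/mL) or UVB (4 kJ/m2), plated at 6 × 10^3/well in 5% FBS/MEM and kept 24 h. Compound added in 0.1% FBS-MEM for 24 h. Cells lysed 1 h at room temperature, then luciferase luminescence read. Two independent experiments, five samples per concentration.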

[4] = Decrease in EGF induced NFKappaB dependent transcription in mouse JB6 Cl41 cells at 0.7 ug/ml by luciferase assay; assay type: functional; parameters: scale not given: the % may be the effect or the level left
Outline: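 JB6-LucNF-κB reporter cells activated with EGF (10 ng/mL), plated at 6 × 10^3/well in 5% FBS/MEM and kept 24 h. Compound added in 0.1% FBS-MEM for 24 h. Cells lysed 1 h at room temperature, then luciferase luminescence read. Two independent experiments, five samples per concentration.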

[5] = Decrease in TPA induced AP1 dependent transcription in mouse JB6 Cl41 cells at 1.1 ug/ml by luciferase assay; assay type: functional; parameters: scale not given: the % may be the effect or the level left; outline: as §1
[6] = Increase in p53 dependent transcription in mouse JB6 Cl41 cells at 1.8 ug/ml by luciferase assay; assay type: functional
Outline: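 JB6-Lucp53 reporter cells, not activated, plated at 6 × 10^3/well in 5% FBS/MEM and kept 24 h. Compound added in 0.1% FBS-MEM for 24 h. Cells lysed 1 h at room temperature, then luciferase luminescence read. Two independent experiments, five samples per concentration.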

[7] = Cytotoxicity against mouse JB6Cl41 cells; assay type: functional, cell-based; conditions: JB6 Cl41
[8] = Decrease in UVB induced AP1 dependent transcription in mouse JB6 Cl41 cells at 0.7 ug/ml by luciferase assay; assay type: functional; parameters: scale not given: the % may be the effect or the level left; outline: as §1
[9] = Inhibition EGF induced mouse JB6 P+Cl41 cells colony formation in soft agar; assay type: functional
Outline: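 JB6 P+ Cl41 cells (8 × 10^3/mL) activated with EGF (10 ng/mL), in 0.33% BME agar with 10% FBS over a 0.5% BME agar layer, compound in both layers. Kept 1 week at 37 °C, 5% CO2. Colonies scored by microscopy and INCC50 derived. Two independent experiments in triplicate.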

Row | Structure (SMILES) | IC50 [1] | IC50 [2] | Activity [3] | Activity [4] | Activity [5] | Activity [6] | IC50 [7] | Activity [8] | INCC50 [9]
1 | C=C(C)CCC[C@]1(C)OC(=O)C23CC[C@H]4C(=CC[C@H]5C(C)(C)C(O[C@@H]6OC[C@@H](OS(=O)(=O)[O-])[C@H](O)[C@H]6O[C@@H]6O[C@H](CO)[C@@H](O[C@@H]7O[C@H](COS(=O)(=O)[O-])[C@@H](O)[C@H](O[C@@H]8O[C@H](CO)[C@@H](O)[C@H](OC)[C@H]8O)[C@H]7O)[C@H](O)[C@H]6O[C@@H]6OC[C@@H](O)[C@H](O)[C@H]6O)CC[C@]45C)[C@]2(C)C[C@H](OC(C)=O)C31.[Na+].[Na+] (stereo partly specified) [OKHOTOSIDE B2] | 13 µg/mL | – | – | – | – | – | – | – | –
2 | CO[C@@H]1[C@@H](O)[C@H](O[C@@H]2[C@@H](O)[C@H](O[C@H]3[C@H](O)[C@@H](O[C@@H]4OC[C@@H](O)[C@H](O)[C@H]4O)[C@H](O[C@H]4[C@H](OC5CC[C@]6(C)[C@H]7CCC89C(=O)O[C@@](C)(CCCC(C)C)C8[C@@H](OC(C)=O)C[C@@]9(C)C7=CC[C@H]6C5(C)C)OC[C@@H](OS(=O)(=O)[O-])[C@@H]4O)O[C@@H]3C)OC[C@H]2O)O[C@H](CO)[C@H]1O.[Na+] (stereo partly specified) [FRONDOSIDE A] | 2.1 µg/mL | 4.5 µg/mL | 51% | 37% | 20% | 39% | 5.9 µg/mL | 41% | 0.8 µg/mL
3 | C=C(C)CCC[C@]1(C)OC(=O)C23CC[C@H]4C(=CC[C@H]5C(C)(C)C(O[C@@H]6OC[C@@H](OS(=O)(=O)[O-])[C@H](O)[C@H]6O[C@@H]6O[C@H](CO)[C@@H](O[C@@H]7O[C@H](CO)[C@@H](O)[C@H](O[C@@H]8O[C@H](CO)[C@@H](O)[C@H](OC)[C@H]8O)[C@H]7O)[C@H](O)[C@H]6O[C@@H]6OC[C@@H](O)[C@H](O)[C@H]6O)CC[C@]45C)[C@]2(C)C[C@H](OC(C)=O)C31.[Na+] (stereo partly specified) [OKHOTOSIDE B1] | 34 µg/mL | – | – | – | – | – | – | – | –
